Measured values from ChEMBL document CHEMBL5030529, “Rationally Modified Antimicrobial Peptides from the N-Terminal Domain of Human RNase 3 Show Exceptional Serum Stability” (J Med Chem, 2021).
Values after ≈ are worked out from the molar mass of the structure shown. Active and inactive are the calls of the source. No cut-off for these calls is given here. Square brackets hold non-standard residues; d marks the D form. Peptide text beside a SMILES is read from it. Orn = NCCC[C@H](N)C(=O)O

Columns and labels:
Cell membrane [1] = assay: Induction of membrane depolarization in Escherichia coli at 0.4 uM incubated 20 to 30 mins under dark by Eclipse fluorescence spectrometry; type: subcellular; settings: time 20-30 min
How it was run: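 Exponential-phase E. coli (OD 0.2–0.4) was washed in 5 mM HEPES, 20 mM glucose, 100 mM KCl, pH 7.2, and resuspended to OD 0.05. DiSC3(5) was added at 0.4 μM final and equilibrated in the dark for 20–30 min to a stable baseline. Peptide was then added and dye release was followed by fluorescence at ex 625 nm / em 666 nm.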

Cell membrane [2] = assay: Induction of membrane damage in Escherichia coli assessed as loss of membrane integrity by measuring blebs at 10 uM incubated for 2 hrs by Electron scanning microscopy; type: subcellular
How it was run: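 E. coli was grown in LB at 37 °C to OD600 0.4 and exposed to 10 μM peptide for 2 h at room temperature. Cells were collected on 0.1 μm filters, fixed in 2.5% glutaraldehyde in cacodylate buffer pH 7.4 and post-fixed in 1% OsO4. Samples were dehydrated in ethanol, coated with gold–palladium and imaged at 15 kV.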

Salmonella enterica = assay: Antimicrobial activity against Salmonella enterica assessed as bacterial growth inhibition incubated in presence of serum for 24 hrs; type: functional
How it was run: (§1)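 Broth microdilution in polypropylene plates in Mueller-Hinton medium, inoculum 5 × 10^5 CFU/mL, 37 °C for 24 h. […] MIC is the lowest peptide concentration with no growth. Values are the mean of three independent studies.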

[3] = Hemolytic activity in horse RBC assessed as hemolysis at 250 uM relative to control; type: ADME, tissue-based, Equus caballus; settings: erythrocyte
How it was run: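 Horse erythrocytes were diluted 10-fold in PBS and washed by three spins at 800g. They were incubated with peptides for 4 h at 37 °C, and supernatant absorbance was read at 540 nm. Percent hemolysis is relative to total lysis with 1% Triton X-100. Values are the mean of three independent studies.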

MRC5 = assay: Cytotoxicity against human MRC5 cells assessed as cell growth inhibition measured after 4 hrs by MTT assay; type: cell-based; settings: MRC5, 4 h
How it was run: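 MRC-5 fibroblasts were grown in MEMα with 10% FBS, seeded at 3 × 10^4 cells/well and left overnight to adhere. Cells were exposed to two-fold peptide serial dilutions for 4 h, then given medium with MTT at 0.4 mg/mL for 150 min. Formazan was dissolved in DMSO and read at 600 nm. Values are the mean of three independent studies.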

[4] = Stability in human serum assessed as half life by LC-MS analysis; type: ADME, cell-free
How it was run: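 1 mM peptide stocks in water were mixed 1:1 (v/v) with human serum. Aliquots were taken at set times and digestion was stopped by acetonitrile precipitation. Serum proteins were removed by centrifugation, and intact peptide and fragments in the supernatant were analysed by LC–MS. Half-life values are the mean of three independent studies.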

Shigella flexneri = assay: Antimicrobial activity against Shigella flexneri assessed as bacterial growth inhibition incubated in presence of serum for 24 hrs; type: functional; how it was run: as §1
Acinetobacter baumannii [5] = assay: Antimicrobial activity against Acinetobacter baumannii assessed as bacterial growth inhibition incubated for 24 hrs
[6] = Retention time of the compound by HPLC analysis; type: physicochemical
How it was run: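 Analytical RP-HPLC on a C18 column (4.6 × 50 mm, 3 μm) with a linear gradient of 0–60% acetonitrile (0.036% TFA) into water (0.045% TFA) over 15 min. Flow was 1 mL/min with UV detection at 220 nm.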

Pseudomonas sp. = assay: Antimicrobial activity against Pseudomonas sp assessed as bacterial growth inhibition incubated in presence of serum for 24 hrs; type: functional; how it was run: as §1
Escherichia coli [7] = assay: Antimicrobial activity against Escherichia coli assessed as bacterial growth inhibition incubated for 24 hrs
Salmonella typhimurium [8] = assay: Antimicrobial activity against clinical isolate Salmonella typhimurium 365 assessed as bacterial growth inhibition incubated in presence of serum for 24 hrs; type: functional, Salmonella enterica subsp. enterica serovar Typhimurium; settings: Salmonella enterica; how it was run: as §1
Acinetobacter baumannii [9] = assay: Antimicrobial activity against clinical isolate Acinetobacter baumannii 3880 assessed as bacterial growth inhibition incubated in presence of serum for 24 hrs; type: functional; how it was run: as §1
Salmonella typhimurium [10] = assay: Antimicrobial activity against clinical isolate Salmonella typhimurium 324 assessed as bacterial growth inhibition incubated in presence of serum for 24 hrs; type: functional, Salmonella enterica subsp. enterica serovar Typhimurium; settings: Salmonella enterica; how it was run: as §1
Escherichia coli [11] = assay: Antimicrobial activity against clinical isolate Escherichia coli 116878 assessed as bacterial growth inhibition incubated in presence of serum for 24 hrs; type: functional; how it was run: as §1
Acinetobacter baumannii [12] = assay: Antimicrobial activity against clinical isolate Acinetobacter baumannii 3862 assessed as bacterial growth inhibition incubated in presence of serum for 24 hrs; type: functional; how it was run: as §1
Pseudomonas aeruginosa [13] = assay: Antimicrobial activity against clinical isolate Pseudomonas aeruginosa 827651 assessed as bacterial growth inhibition incubated in presence of serum for 24 hrs; type: functional; how it was run: as §1
Acinetobacter baumannii [14] = assay: Antimicrobial activity against clinical isolate Acinetobacter baumannii 3879 assessed as bacterial growth inhibition incubated in presence of serum for 24 hrs; type: functional; how it was run: as §1
Escherichia coli [15] = assay: Antimicrobial activity against clinical isolate Escherichia coli cf073 assessed as bacterial growth inhibition incubated in presence of serum for 24 hrs; type: functional; how it was run: as §1
Acinetobacter baumannii [16] = assay: Antimicrobial activity against clinical isolate Acinetobacter baumannii 3878 assessed as bacterial growth inhibition incubated in presence of serum for 24 hrs; type: functional; how it was run: as §1
Pseudomonas aeruginosa [17] = assay: Antimicrobial activity against clinical isolate Pseudomonas aeruginosa 827632 assessed as bacterial growth inhibition incubated in presence of serum for 24 hrs; type: functional; how it was run: as §1

Compound	Activity (Cell membrane [1])	Activity (Cell membrane [2])	MIC (Salmonella enterica) [µM]	Activity [3] [%]	IC50 (MRC5) [µM]	half-life [4] [min]	MIC (Shigella flexneri) [µM]	MIC (Acinetobacter baumannii [5]) [µM]	Retention_time [6] [min]	MIC (Pseudomonas sp.) [µM]	MIC (Escherichia coli [7]) [µM]	MIC (Salmonella typhimurium [8]) [µM]	MIC (Acinetobacter baumannii [9]) [µM]	MIC (Salmonella typhimurium [10]) [µM]	MIC (Escherichia coli [11]) [µM]	MIC (Acinetobacter baumannii [12]) [µM]	MIC (Pseudomonas aeruginosa [13]) [µM]	MIC (Acinetobacter baumannii [14]) [µM]	MIC (Escherichia coli [15]) [µM]	MIC (Acinetobacter baumannii [16]) [µM]	also measured
CC[C@H](C)[C@H](NC(=O)[C@H](CCCCN)NC(=O)[C@H](CCC(=O)O)NC(=O)[C@H](CCCCN)NC(=O)[C@H](CO)NC(=O)[C@H](CCCCN)NC(=O)[C@H](CCCNC(=N)N)NC(=O)[C@H](Cc1ccccc1)NC(=O)[C@H](Cc1ccccc1)NC(=O)[C@H](CC(=O)O)NC(=O)CNC(=O)[C@H](CC(C)C)NC(=O)[C@@H](N)CC(C)C)C(=O)NCC(=O)N[C@@H](CCCCN)C(=O)N[C@@H](CCC(=O)O)C(=O)N[C@@H](Cc1ccccc1)C(=O)N[C@@H](CCCCN)C(=O)N[C@@H](CCCNC(=N)N)C(=O)N[C@H](C(=O)N[C@H](C(=O)N[C@@H](CCC(N)=O)C(=O)N[C@@H](CCCNC(=N)N)C(=O)N[C@H](C(=O)N[C@@H](CCCCN)C(=O)N[C@@H](CC(=O)O)C(=O)N[C@@H](Cc1ccccc1)C(=O)N[C@@H](CC(C)C)C(=O)N[C@@H](CCCNC(=N)N)C(=O)N[C@@H](CC(N)=O)C(=O)N[C@@H](CC(C)C)C(=O)N[C@H](C(=O)N1CCC[C@H]1C(=O)N[C@@H](CCCNC(=N)N)C(=O)N[C@H](C(=O)N[C@@H](CCC(=O)O)C(=O)N[C@@H](CO)C(=O)O)[C@@H](C)O)C(C)C)[C@@H](C)CC)C(C)C)[C@@H](C)CC	Active	Active	–	–	–	–	–	–	–	–	–	–	–	–	–	–	–	–	–	–	–
CC[C@H](C)[C@H](NC(=O)[C@H](C)NC(=O)[C@H](CCCN)NC(=O)[C@H](CCSC)NC(=O)[C@H](C)NC(=O)[C@@H](NC(=O)[C@@H](NC(=O)[C@H](CCCN)NC(=O)[C@@H]1CCCN1C(=O)[C@H](CO)NC(=O)[C@@H](NC(=O)[C@H](Cc1c[nH]cn1)NC(=O)[C@H](CCC(N)=O)NC(=O)[C@@H](NC(=O)[C@H](C)NC(=O)[C@H](Cc1ccccc1)NC(=O)[C@H](Cc1c[nH]c2ccccc12)NC(=O)[C@H](CCC(N)=O)NC(=O)[C@H](C)NC(=O)[C@H](CCCN)NC(=O)[C@@H](NC(=O)[C@H](Cc1ccccc1)NC(=O)[C@@H]1CCCN1C(=O)[C@@H](N)CCCN)[C@@H](C)O)[C@@H](C)CC)[C@@H](C)CC)[C@@H](C)O)[C@@H](C)CC)C(=O)N[C@@H](CC(N)=O)C(=O)N[C@@H](CC(N)=O)C(=O)N[C@@H](Cc1ccc(O)cc1)C(=O)N[C@@H](CCCN)C(=O)N[C@@H](Cc1c[nH]c2ccccc12)C(=O)N[C@@H](CCCN)C(=O)O	Active	Active	25	10	113	29.1	12.5	6.25 (≈ 21.9 µg/mL)	8.4	6.25	6.25 (≈ 21.9 µg/mL)	–	–	–	–	–	–	–	–	–	–
CC[C@H](C)[C@H](NC(=O)[C@H](C)NC(=O)[C@H](CCCN)NC(=O)[C@H](CCSC)NC(=O)[C@H](C)NC(=O)[C@@H](NC(=O)[C@@H](NC(=O)[C@H](CCCN)NC(=O)[C@@H]1CCCN1C(=O)[C@H](CO)NC(=O)[C@@H](NC(=O)[C@H](Cc1c[nH]cn1)NC(=O)[C@H](CCC(N)=O)NC(=O)[C@@H](NC(=O)[C@H](C)NC(=O)[C@H](Cc1ccccc1)NC(=O)[C@H](Cc1c[nH]c2ccccc12)NC(=O)[C@H](CCC(N)=O)NC(=O)[C@H](C)NC(=O)[C@H](CCCN)NC(=O)[C@@H](NC(=O)[C@@H](N)Cc1ccccc1)[C@@H](C)O)[C@@H](C)CC)[C@@H](C)CC)[C@@H](C)O)[C@@H](C)CC)C(=O)N[C@@H](CC(N)=O)C(=O)N[C@@H](CC(N)=O)C(=O)N[C@@H](Cc1ccc(O)cc1)C(=O)N[C@@H](CCCN)C(=O)N[C@@H](Cc1c[nH]c2ccccc12)C(=O)N[C@@H](CCCN)C(=O)O (H-FT[Orn]AQWFAIQHISP[Orn]TIAM[Orn]AINNY[Orn]W[Orn]-OH)	–	–	> 100	11	> 300	> 480	50	> 100	10.8	25	25 (≈ 82.4 µg/mL)	–	–	–	–	–	–	–	–	–	–
H-RPFTRAQWFAIQHISPRTIAMRAINNYRWR-OH	Active	Active	12.5	44	23	12.3	3.13	1.56	8.9	1.56	1.56	6.25	1.56	6.25	6.25	0.78	25	1.56	3.13	1.56	MIC (Pseudomonas aeruginosa [17]): 12.5 µM
CC[C@H](C)[C@H](NC(=O)[C@H](C)NC(=O)[C@H](CCCN)NC(=O)[C@H](CCSC)NC(=O)[C@H](C)NC(=O)[C@@H](NC(=O)[C@@H](NC(=O)[C@H](CCCN)NC(=O)[C@@H]1CCCN1C(=O)[C@H](CO)NC(=O)[C@@H](NC(=O)[C@H](Cc1c[nH]cn1)NC(=O)[C@H](CCC(N)=O)NC(=O)[C@@H](NC(=O)[C@H](C)NC(=O)[C@H](Cc1ccccc1)NC(=O)[C@H](Cc1c[nH]c2ccccc12)NC(=O)[C@H](CCC(N)=O)NC(=O)[C@H](C)NC(=O)[C@H](CCCN)NC(=O)[C@@H](NC(=O)[C@H](Cc1ccccc1)NC(=O)[C@H]1CCCN1C(=O)[C@H](N)CCCN)[C@@H](C)O)[C@@H](C)CC)[C@@H](C)CC)[C@@H](C)O)[C@@H](C)CC)C(=O)N[C@@H](CC(N)=O)C(=O)N[C@@H](CC(N)=O)C(=O)N[C@@H](Cc1ccc(O)cc1)C(=O)N[C@@H](CCCN)C(=O)N[C@@H](Cc1c[nH]c2ccccc12)C(=O)N[C@@H](CCCN)C(=O)O	Active	Active	25	3.6	170	> 480	6.25	6.25 (≈ 21.9 µg/mL)	10.8	1.56	3.13 (≈ 11 µg/mL)	25	6.25	25	6.25	0.78	100	1.56	3.13	0.78	MIC (Pseudomonas aeruginosa [17]): 25 µM
CC[C@H](C)[C@H](NC(=O)[C@H](C)NC(=O)[C@H](CCCN)NC(=O)[C@H](CCSC)NC(=O)[C@H](C)NC(=O)[C@@H](NC(=O)[C@@H](NC(=O)[C@H](CCCN)NC(=O)[C@@H]1CCCN1C(=O)[C@H](CO)NC(=O)[C@@H](NC(=O)[C@H](Cc1c[nH]cn1)NC(=O)[C@H](CCC(N)=O)NC(=O)[C@@H](NC(=O)[C@H](C)NC(=O)[C@H](Cc1ccccc1)NC(=O)[C@H](Cc1c[nH]c2ccccc12)NC(=O)[C@H](CCC(N)=O)NC(=O)[C@H](C)NC(=O)[C@H](CCCN)NC(=O)[C@@H](NC(=O)[C@H](Cc1ccccc1)NC(=O)[C@H]1CCCN1C(=O)[C@@H](N)CCCN)[C@@H](C)O)[C@@H](C)CC)[C@@H](C)CC)[C@@H](C)O)[C@@H](C)CC)C(=O)N[C@@H](CC(N)=O)C(=O)N[C@@H](CC(N)=O)C(=O)N[C@@H](Cc1ccc(O)cc1)C(=O)N[C@@H](CCCN)C(=O)N[C@@H](Cc1c[nH]c2ccccc12)C(=O)N[C@@H](CCCN)C(=O)O	Active	Active	50	1.1	230	> 480	50	12.5 (≈ 43.8 µg/mL)	10.9	1.56	3.13 (≈ 11 µg/mL)	25	12.5	25	25	1.56	25	3.13	6.25	0.78	MIC (Pseudomonas aeruginosa [17]): > 100 µM
